These results are taken from paper PMC10401072 (Cancer discovery, 2023).

SMILES strings stand for the structures.

For data set [1], the system named is KRAS G12D mutant low-grade serous ovarian cancer. In words: Phase 1 trial tumor response. Conditions: after 6 weeks of monotherapy. It is filed as in vivo, human. The method in brief: (§1)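 Tumor response was assessed by CT imaging every 6 weeks per RECIST v1.1 during oral monotherapy (powder in capsule) on the phase I trial.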
Data set [2] deals with pERK in ex vivo CSF1-stimulated peripheral blood monocytes. The experiment in a line: Patient pharmacodynamic assessment. Set-up: species or system human. Conditions: ALK NSCLC patient; 20 mg; 4 hours after dosing on C1D1. An outline of the steps:
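Patient whole blood was shipped refrigerated the same day and processed within a 24 h stability window. Ex vivo stimulation used 9 ng/mL recombinant human M-CSF for 12 min at room temperature, with unstimulated control. Staining with CD45, CD14, ERK1/2 and pERK1/2 (T202/Y204) antibodies ran 30 min in the dark. Flow cytometry excluded doublets and gated CD45+CD14+ monocytes. pERK1/2 MFI was normalized to the unstimulated sample.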

The nature of data set [3]: Patient pharmacokinetic assessment. It is filed as in vivo, human. An outline of the steps: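 Compound was given as powder in capsule. Plasma was sampled before treatment and at set intervals after dosing on cycle 1 days 1 and 18 at the starting monotherapy dose. Drug level was measured by a validated LC-MS/MS assay.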
In data set [4] the test system is EML4-ALK fusion-positive NSCLC. It is filed as in vivo, human. Conditions: after 6 weeks monotherapy, 20 mg BIW.
In data set [5] the test system is GOPC-ROS1 fusion-positive pancreatic adenocarcinoma. In words: Phase 1 trial tumor response. In kind it is in vivo, human.
A further data set in a line: Phase 1 trial safety. Conditions: single patient, monotherapy followed by combination, first dose level. It is filed as in vivo, human. An outline of the steps:
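Lead-in monotherapy ran 2 cycles/6 weeks. Matched targeted therapy was then added at labeled doses upon radiographic progression, if no ongoing grade ≥3 toxicity or DLT. The SHP2 inhibitor restarted one dose level below the highest safe monotherapy dose. Intrapatient escalation was allowed after 1 cycle. Adverse events were graded by CTCAE v5.0, and dose changes followed a prescribed algorithm.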

Data set [6] deals with metastatic BRAF V600E colorectal cancer. The experiment in a line: Phase 1 trial tumor response. It is filed as in vivo, human. Conditions: after 6 weeks monotherapy; new lesions. An outline of the steps: as §1
Data set [7] has as its system pERK in MIA PaCa-2 tumors. The experiment in a line: Animal PK/PD study: pERK in tumors. It is filed as in vivo, mouse. Conditions: single oral dose 30 mg/kg. An outline of the steps: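 Female Foxn1nu mice bearing subcutaneous right-flank xenografts (5 × 10^6 cells) grown to about 500 mm3 and randomized by size into groups of three. Each received one 30 mg/kg oral gavage dose in 20% hydroxypropyl-β-cyclodextrin/50 mmol/L citric acid, pH 4. Tumors were taken at 1, 8, 24 and 48 h and lysed in NP-40 buffer. pERK was immunoblotted in 250 μg lysate, normalized to GAPDH and vehicle controls, as POC.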

The conditions of data set [8]: cited from earlier work.

As for `Nc1nccc(Sc2cnc(N3CCC4(CC3)Cc3ccccc3[C@H]4N)nn2)c1Cl` [PF-07284892], in data set [1], the “tumor growth in two target lesions” value was “+6%”. Moreover, the “decrease in pERK levels in peripheral blood monocytes” value in [2] was 80%. Besides, the “plasma level of PF-07284892” value in [3] (ALK NSCLC patient, 20 mg orally BIW, 4 hours after C1D1 dose) was determined as 41 ng/mL; in [3] (ALK NSCLC patient, 20 mg orally BIW, pre-dose C1D18, 3 days after prior dose), 29 ng/mL; in data set [3] (BRAF V600E CRC patient, 20 mg BIW, C1D1), 56 ng/mL; in data set [3] (BRAF V600E CRC patient, 20 mg BIW, C1D18) it was 35 ng/mL. In [4], the “change in target lesions on CT” value is recorded as “+50%”. Also, the “response (RECIST 1.1)” value in data set [4] is reported as “progressive disease”. Further, the “change in two target lesion liver metastases” value in [5] (after 6 weeks of monotherapy) is given as “+26%”. Further, the “dose-limiting toxicities (DLTs)” value in “Phase 1 trial safety” is reported as “no DLTs”. In [6], the “change in target lesions” value is on record as “+43%”. Also, in [7], the “suppression of pERK in tumors” value is “significant suppression”.

Take `Cc1nc(N2CCC3(CC2)CO[C@@H](C)[C@H]3N)c(CO)nc1Sc1ccnc(N)c1Cl` [RMC-4630]: the “monotherapy activity in FIH trials” value in [8] is on record as “limited monotherapy activity”.

Turning to `C[C@@H]1OCC2(CCN(c3cnc(Sc4ccnc(N)c4Cl)c(N)n3)CC2)[C@@H]1N` [TNO155], in data set [8], the “monotherapy activity in FIH trials” value was “limited monotherapy activity”.

In the case of `C[C@H]1CNC(=O)c2cnn3ccc(nc23)N[C@H](C)c2cc(F)ccc2O1` [repotrectinib, reference compound], the “time to progression on previous therapy” value in data set [5] (pre-study therapy, patient history) was ~ 10 months.
